# Measured values published in publication PMC6800648 (Cell chemical biology, 2019).
# Numbered stars: 1 amine (or outer) side, 2 acyl side, 3 side chain; on linkers, the order of the positions; unused ones are H or OH. Square brackets hold non-standard residues; d marks the D form. Peptide text beside a SMILES is read from it. * marks the point of attachment. NH(CH2CH2O)11C2H4NHBiotinyl = O=C(CCCC[C@@H]1SC[C@@H]2NC(=O)N[C@@H]21)NCCOCCOCCOCCOCCOCCOCCOCCOCCOCCOCCOCCN*; X2 = COc1ccc(CN(C)CCCC[C@H](N[*:1])C(=O)[*:2])cc1; X5 = CN(CCCC[C@H](N[*:1])C(=O)[*:2])Cc1ccc(F)cc1; X8 = O=C([C@H](CCCCN(C1CCC1)C1CCC1)N[*:1])[*:2]; X3 = CN(CCCC[C@H](N[*:1])C(=O)[*:2])Cc1ccccc1; X7 = CN(CCCC[C@H](N[*:1])C(=O)[*:2])C1CCCCC1; X1 = CCCN(CCCC[C@H](N[*:1])C(=O)[*:2])C(C)C; X6 = CN(CCCC[C@H](N[*:1])C(=O)[*:2])C1CCCC1; Lys(Et,iPr) = CCN(CCCC[C@H](N)C(=O)O)C(C)C; X4 = COC(C)N(C)CCCC[C@H](N[*:1])C(=O)[*:2]; Benzoyl(4-tBu) = CC(C)(C)c1ccc(C(=O)*)cc1; X9 = O=C([C@H](CCCCN1CCCCC1)N[*:1])[*:2]; Lys(Et2) = CCN(CC)CCCC[C@H](N)C(=O)O; Lys(Me2) = CN(C)CCCC[C@H](N)C(=O)O; NMeA = CN[C@@H](C)C(=O)O
# Assays:
# [1] = biological target: T1, CBX7 (Mus musculus, UniProt Q8VDS3); test: Polycomb in-vivo Assay; format: cell-based; conditions: for activity in the Polycomb in-vivo Assay (reactivation of GFP expression): 48-hour treatment, flow cytometry
# T1 sequence (Q8VDS3 2-69 limits assumed): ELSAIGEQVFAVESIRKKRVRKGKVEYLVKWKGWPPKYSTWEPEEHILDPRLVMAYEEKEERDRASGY
# [2] = biological target: T2, CBX7 chromodomain (Homo sapiens, UniProt O95931); test: Fluorescence polarization; format: biochemical; conditions: 30 μM CBX7 chromodomain, 100 nM FAM-dsDNA
# T2 sequence (O95931 1-62): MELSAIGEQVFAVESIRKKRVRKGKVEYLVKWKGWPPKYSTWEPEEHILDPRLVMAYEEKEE
# Method in brief: (§1)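 Buffer: 25 mM Tris-HCl pH 7.4, 100 mM NaCl, 0.05% Tween-20, 2 mM DTT; 100 nM FAM-dsDNA or FAM-ANRIL-RNA; 0.2% DMSO; 30 min at RT. Compound titration: eight-point three-fold series from 100 µM with 30 µM CBX7 chromodomain. Ratio mode: CBX7 and test compound co-diluted at fixed 3:1 from 300 µM/100 µM. Polarisation normalised to a no-protein control; α fitted by the Stockton-Ehlert allosteric model.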
# [3] = biological target: T2, CBX7 chromodomain; test: Fluorescence polarization; format: biochemical; conditions: 30 μM CBX7 chromodomain, 100 nM FAM-ANRIL-RNA
# Method in brief: as §1
# [4] = biological target: T2, CBX7 chromodomain; test: Electrophoretic mobility shift assay; format: biochemical; conditions: EMSA, 150 mM CBX7 and 100 nM FAM-dsDNA probe, 1:3 ratio of compound to CBX7
# Method in brief: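 Buffer: 25 mM Tris-HCl pH 7.4, 100 mM NaCl, 0.05% Tween-20, 2 mM DTT. Compound runs used 150 µM CBX7 with 100 nM FAM-DNA probe and 50 µM test compound (0.3% DMSO); protein-only runs used a three-fold CBX7 series. Binding 20 min on ice. Native 10% Tris-glycine gel at 100 V, 4°C, 90 min in the dark. FAM fluorescence imaged, then Coomassie-stained.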
# [5] = system: 120 purified Kme reader domains; test: Chromatin-associated domain array; format: binding; conditions: biotinylated ligand, fluorescently tagged streptavidin visualization
# [6] = system: canonical PRC1 complex; test: Chemiprecipitation; format: binding, human; conditions: PC3 cell lysates, western blot
# Method in brief: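 PC3 cells in DMEM/F12 plus 10% FBS were grown to 80–90% confluency, trypsinised, PBS-washed twice, and lysed fresh or after flash freezing. Lysates were pulled down with biotinylated test compounds. Beads were boiled in Laemmli buffer at 95 °C for 3 min, with 1% input. Proteins were separated by SDS-PAGE and blotted to PVDF. Primary antibody overnight at 4°C; infrared secondaries (1:10,000).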
# [7] = biological target: T3, CBX7 (Mus musculus, UniProt Q8VDS3); format: cell-based; conditions: TetOFF reporter cell line; UNC4976 compared to UNC3866 treatment
# T3 sequence (Q8VDS3 1-158): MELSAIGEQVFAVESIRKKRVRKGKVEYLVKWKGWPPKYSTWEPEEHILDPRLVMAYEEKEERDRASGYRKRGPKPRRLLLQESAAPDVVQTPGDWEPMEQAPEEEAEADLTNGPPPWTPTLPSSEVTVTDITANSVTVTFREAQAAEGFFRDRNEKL
# [8] = system: mESCs; test: CellTiter-Glo viability assay in mESCs; format: cell-based, mouse; conditions: 48 hr
# Method in brief: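 Mouse ES cells, 5,000 per well, exposed in technical triplicate for 48 hr at 37°C to a ten-point three-fold dilution series prepared from 50 mM DMSO stocks (0.2% DMSO final). Media-only wells served as negative controls. After equilibrating at room temperature, CellTiter-Glo was added, with 2 min shaking and 10 min settling, then luminescence read.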
smiles,measurement,setting,value
"Cc1ccccc1Cn1c(=N)n(CC(O)c2ccc(Cl)c(Cl)c2)c2ccccc21.Cl (stereo not shown) [MS351, reference compound]",activity in the Polycomb in-vivo Assay (reactivation of GFP expression),[1],inactive
same,change of fluorescence polarization on compound titration,[2],did not observe increased fluorescence polarization
same,change of fluorescence polarization on compound titration,[3],did not observe increased fluorescence polarization
same,effect on FAM-dsDNA binding to CBX7,[4],did not observe enhancement
"COc1cccc(C(=O)N2CCN(C(=O)COc3cccc(C)c3)CC2)c1OC [MS452, reference compound]",activity in the Polycomb in-vivo Assay (reactivation of GFP expression),[1],inactive
same,change of fluorescence polarization on compound titration,[2],slight destabilizing effect
same,change of fluorescence polarization on compound titration,[3],slight destabilizing effect
same,effect on FAM-dsDNA binding to CBX7,[4],no effect
"CCN(CC)CCCC[C@H](NC(=O)[C@H](CC(C)C)NC(=O)[C@H](C)NC(=O)[C@H](Cc1ccccc1)NC(=O)c1ccc(C(C)(C)C)cc1)C(=O)N[C@@H](CO)C(=O)NCCOCCOCCOCCOCCOCCOCCOCCOCCOCCOCCOCCNC(=O)CCCC[C@@H]1SC[C@@H]2NC(=O)N[C@@H]21 [UNC4195, 4-(tert-butyl)-N-((2S,5S,8S,11S,14S)-11-(4-(diethylamino)butyl)-14-(hydroxymethyl)-8-isobutyl-5-methyl-3,6,9,12,15,53-hexaoxo-57-((3aS,4S,6aR)-2-oxohexahydro-1H-thieno[3,4-d]imidazol-4-yl)-1-phenyl-19,22,25,28,31,34,37,40,43,46,49-undecaoxa-4,7,10,13,16,52-hexaazaheptapentacontan-2-yl)benzamide, reference compound] ({Benzoyl(4-tBu)}-FAL[Lys(Et2)]S-{NH(CH2CH2O)11C2H4NHBiotinyl})",selectivity profile on CADOR microarray,[5],binding interactions were only detected for all five Polycomb CBX chromodomains and a small subset of CDY chromodomains
same,"pulldown of canonical PRC1 components (CBX4, CBX7, CBX8, RING1B, BMI1)",[6],"we detected pulldown of CBX4, CBX7, CBX8, RING1B, and BMI1"
"CCN(CC)CCCC[C@H](NC(=O)[C@H](CC(C)C)NC(=O)[C@H](C)N(C)C(=O)[C@H](Cc1ccccc1)NC(=O)c1ccc(C(C)(C)C)cc1)C(=O)N[C@@H](CO)C(=O)OC [UNC4219, methyl N^2-N-((4-(tert-butyl)benzoyl)-L-phenylalanyl)-N-methyl-L-alanyl-L-leucyl-N^6,N^6-diethyl-L-lysyl-L-serinate, reference compound] ({Benzoyl(4-tBu)}-F[NMeA]L[Lys(Et2)]S-OMe)",activity in the Polycomb in-vivo Assay (reactivation of GFP expression),[1],inactive
same,derepression of the GFP reporter gene / maintenance of Polycomb silencing,[7],unaffected
same,mESC viability upon compound treatment,[8],non-toxic
same,effect on FAM-dsDNA binding to CBX7,[4],no effect
"CCN(CCCC[C@H](NC(=O)[C@H](CC(C)C)NC(=O)[C@H](C)NC(=O)[C@H](Cc1ccccc1)NC(=O)c1ccc(C(C)(C)C)cc1)C(=O)N[C@@H](CO)C(=O)OC)C(C)C [UNC4941, methyl N^2-(4-(tert-butyl)benzoyl)-L-phenylalanyl-L-alanyl-L-leucyl-N^6-ethyl-N^6-isopropyl-L-lysyl-L-serinate] ({Benzoyl(4-tBu)}-FAL[Lys(Et,iPr)]S-OMe)",EC50,[1],36.6 ± 1.14 µM
"CCCN(CCCC[C@H](NC(=O)[C@H](CC(C)C)NC(=O)[C@H](C)NC(=O)[C@H](Cc1ccccc1)NC(=O)c1ccc(C(C)(C)C)cc1)C(=O)N[C@@H](CO)C(=O)OC)C(C)C [UNC4971, methyl N^2-(4-(tert-butyl)benzoyl)-L-phenylalanyl-L-alanyl-L-leucyl-N^6-isopropyl-N^6-propyl-L-lysyl-L-serinate] ({Benzoyl(4-tBu)}-FAL[X1]S-OMe)",EC50,[1],26.5 ± 3.24 µM
"COC(=O)[C@H](CO)NC(=O)[C@H](CCCCN(C)C)NC(=O)[C@H](CC(C)C)NC(=O)[C@H](C)NC(=O)[C@H](Cc1ccccc1)NC(=O)c1ccc(C(C)(C)C)cc1 [UNC5352, methyl N^2-(4-(tert-butyl)benzoyl)-L-phenylalanyl-L-alanyl-L-leucyl-N^6,N^6-dimethyl-L-lysyl-L-serinate] ({Benzoyl(4-tBu)}-FAL[Lys(Me2)]S-OMe)",EC50,[1],105 ± 11.3 µM
"COC(=O)[C@H](CO)NC(=O)[C@H](CCCCN(C1CCC1)C1CCC1)NC(=O)[C@H](CC(C)C)NC(=O)[C@H](C)NC(=O)[C@H](Cc1ccccc1)NC(=O)c1ccc(C(C)(C)C)cc1 [UNC6370, methyl N^2-(4-(tert-butyl)benzoyl)-L-phenylalanyl-L-alanyl-L-leucyl-N^6,N^6-dicyclobutyl-L-lysyl-L-serinate] ({Benzoyl(4-tBu)}-FAL[X8]S-OMe)",EC50,[1],13.7 ± 0.535 µM
"COC(=O)[C@H](CO)NC(=O)[C@H](CCCCN(C)C1CCCC1)NC(=O)[C@H](CC(C)C)NC(=O)[C@H](C)NC(=O)[C@H](Cc1ccccc1)NC(=O)c1ccc(C(C)(C)C)cc1 [UNC6371, methyl N^2-(4-(tert-butyl)benzoyl)-L-phenylalanyl-L-alanyl-L-leucyl-N^6-cyclopentyl-N^6-methyl-L-lysyl-L-serinate] ({Benzoyl(4-tBu)}-FAL[X6]S-OMe)",EC50,[1],~20 µM
"COC(=O)[C@H](CO)NC(=O)[C@H](CCCCN(C)C1CCCCC1)NC(=O)[C@H](CC(C)C)NC(=O)[C@H](C)NC(=O)[C@H](Cc1ccccc1)NC(=O)c1ccc(C(C)(C)C)cc1 [UNC6372, methyl N^2-(4-(tert-butyl)benzoyl)-L-phenylalanyl-L-alanyl-L-leucyl-N^6-cyclohexyl-N^6-methyl-L-lysyl-L-serinate] ({Benzoyl(4-tBu)}-FAL[X7]S-OMe)",EC50,[1],4.59 ± 0.292 µM
"COC(=O)[C@H](CO)NC(=O)[C@H](CCCCN1CCCCC1)NC(=O)[C@H](CC(C)C)NC(=O)[C@H](C)NC(=O)[C@H](Cc1ccccc1)NC(=O)c1ccc(C(C)(C)C)cc1 [UNC6374, methyl ((S)-2-((S)-2-((S)-2-((S)-2-(4-(tert-butyl)benzamido)-3-phenylpropanamido)propanamido)-4-methylpentanamido)-6-(piperidin-1-yl)hexanoyl)-L-serinate] ({Benzoyl(4-tBu)}-FAL[X9]S-OMe)",EC50,[1],33.1 ± 1.9 µM
"COC(=O)[C@H](CO)NC(=O)[C@H](CCCCN(C)Cc1ccccc1)NC(=O)[C@H](CC(C)C)NC(=O)[C@H](C)NC(=O)[C@H](Cc1ccccc1)NC(=O)c1ccc(C(C)(C)C)cc1 [UNC6375, methyl N^6-benzyl-N^2-(4-(tert-butyl)benzoyl)-L-phenylalanyl-L-alanyl-L-leucyl-N^6-methyl-L-lysyl-L-serinate] ({Benzoyl(4-tBu)}-FAL[X3]S-OMe)",EC50,[1],2.36 ± 0.115 µM
"COC(=O)[C@H](CO)NC(=O)[C@H](CCCCN(C)Cc1ccc(F)cc1)NC(=O)[C@H](CC(C)C)NC(=O)[C@H](C)NC(=O)[C@H](Cc1ccccc1)NC(=O)c1ccc(C(C)(C)C)cc1 [UNC6376, methyl N^2-(4-(tert-butyl)benzoyl)-L-phenylalanyl-L-alanyl-L-leucyl-N^6-(4-fluorobenzyl)-N^6-methyl-L-lysyl-L-serinate] ({Benzoyl(4-tBu)}-FAL[X5]S-OMe)",EC50,[1],2.22 ± 0.194 µM
"COC(=O)[C@H](CO)NC(=O)[C@H](CCCCN(C)C(C)OC)NC(=O)[C@H](CC(C)C)NC(=O)[C@H](C)NC(=O)[C@H](Cc1ccccc1)NC(=O)c1ccc(C(C)(C)C)cc1 (stereo partly drawn) [UNC6481, methyl N^2-(4-(tert-butyl)benzoyl)-L-phenylalanyl-L-alanyl-L-leucyl-N^6-(1-methoxyethyl)-N^6-methyl-L-lysyl-L-serinate] ({Benzoyl(4-tBu)}-FAL[X4]S-OMe)",EC50,[1],23.7 ± 1.74 µM
"COC(=O)[C@H](CO)NC(=O)[C@H](CCCCN(C)Cc1ccc(OC)cc1)NC(=O)[C@H](CC(C)C)NC(=O)[C@H](C)NC(=O)[C@H](Cc1ccccc1)NC(=O)c1ccc(C(C)(C)C)cc1 [UNC6483, methyl N^2-(4-(tert-butyl)benzoyl)-L-phenylalanyl-L-alanyl-L-leucyl-N^6-(4-methoxybenzyl)-N^6-methyl-L-lysyl-L-serinate] ({Benzoyl(4-tBu)}-FAL[X2]S-OMe)",EC50,[1],2.06 ± 0.135 µM
